Data on 18 compounds can be found in ChEMBL document CHEMBL1145996 (J Med Chem, 2003).

What all share (assay type): functional, organism-based
Assay [1] deals with Leishmania donovani. As to the kind of experiment: Antileishmanial activity of compound against leishmania donovani was determined in luciferase assay; Not active.
Assay [2] relates to Leishmania donovani. Description: Antileishmanial activity of compound against leishmania donovani was determined in luciferase assay. An outline of the steps:
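Transgenic Leishmania donovani promastigotes expressing firefly luciferase, 2×10^6 cell/mL, exposed to compound dilutions in 96-well plates at 26°C for 72 h; growth read by luciferase luminescence (Steady Glo). At least six concentrations, each in duplicate; mean values used for growth inhibition curves and IC50. Pentamidine and amphotericin B as standards.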

Assay [3] has as its system Plasmodium falciparum. As to the kind of experiment: In vitro antimalarial activity against chloroquine-resistant Plasmodium falciparum W2 Indochina. In a few lines:
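Asynchronous P. falciparum cultures (2% hematocrit, 2% parasitemia) given compound dilutions in DMSO or RPMI-1640, incubated 48 h at 37°C under 90% N2/5% CO2/5% O2 in humidified chamber. Growth read as parasite lactate dehydrogenase activity with Malstat reagent. At least six concentrations, each in duplicate; medium and RBC controls on each plate.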

In assay [4] the test system is Plasmodium falciparum. As to the kind of experiment: In vitro antimalarial activity against chloroquine-sensitive Plasmodium falciparum D6 Sierra Leone.

Activity calls are given as the source filed them. The rule behind the calls is not given here.

Regarding `C[C@@H]1CC[C@H]2[C@@H](C)C(=O)O[C@@H]3OC(C)(C)OO[C@@]32C1`, the NA entry in the assay with Leishmania donovani [1] is “inactive”.
In general, IC50 refers to the concentration needed to halve the response being measured. For `C[C@@H]1CC[C@H]2[C@H](CCCc3ccccc3)C(=O)O[C@@H]3O[C@@]4(C)CCC1[C@]32OO4` (stereo partly drawn), the IC50 in the assay on Leishmania donovani [2] is 45300 nM; in the assay on Plasmodium falciparum [3], 3.4 nM; with Plasmodium falciparum [4], 10.4 nM.
As to `CC1(C)OO[C@]23CCCC[C@H]2[C@@H](CC(=O)O)C(=O)O[C@@H]3O1`, the NA result with Leishmania donovani [1] was “inactive”.
As to `C[C@@H]1CC[C@H]2[C@@H](CCCc3cccc(Cl)c3)CO[C@@H]3O[C@@]4(C)CC[C@@H]1[C@]32O4`, the NA result in the assay on Leishmania donovani [1] was “inactive”.
As to `C[C@@H]1CC[C@H]2[C@@H](CCCc3ccccc3)C(=O)O[C@@H]3O[C@@]4(C)CCC1[C@]32OO4` (stereo partly drawn), the values for the IC50 in the assay on Leishmania donovani [2], with Plasmodium falciparum [3] and in the assay with Plasmodium falciparum [4] were 11600 nM, 1.3 nM and 4.7 nM, respectively.
As to `C[C@@H]1CC[C@H]2[C@@H](CCCc3ccc(O)cc3)C(=O)O[C@@H]3O[C@@]4(C)CC[C@@H]1[C@]32OO4`, the IC50 with Leishmania donovani [2] came out at 44700 nM; in the assay with Plasmodium falciparum [3], 4.7 nM; with Plasmodium falciparum [4] it was 7.9 nM.
Take `C[C@@H]1CC[C@H]2[C@H](CCCc3cc(C(F)(F)F)cc(C(F)(F)F)c3)C(=O)O[C@@H]3O[C@@]4(C)CC[C@@H]1[C@]32OO4`: the NA result in the assay with Leishmania donovani [1] is “inactive”. Moreover, the 50% inhibitory concentration (IC50) with Plasmodium falciparum [3] is 8.2 nM; with Plasmodium falciparum [4], 12.6 nM.
With `C[C@@H]1CC[C@H]2[C@@H](CCCc3ccc(C(F)(F)F)cc3)CO[C@@H]3O[C@@]4(C)CC[C@@H]1[C@]32O4`, the NA entry in the assay with Leishmania donovani [1] is “inactive”.
Regarding `C[C@@H]1CC[C@H]2[C@@H](CCCc3ccc(S(C)(=O)=O)cc3)C(=O)O[C@@H]3O[C@@]4(C)CCC1[C@]32OO4` (stereo partly drawn), the IC50 in the assay with Leishmania donovani [2] is 53800 nM; with Plasmodium falciparum [3], 20 nM; in the assay on Plasmodium falciparum [4], 30.1 nM.
Take `C[C@@H]1CC[C@H]2[C@@H](CCCc3cc(C(F)(F)F)cc(C(F)(F)F)c3)C(O)O[C@@H]3O[C@@]4(C)CC[C@@H]1[C@]32OO4` (stereo partly drawn): the NA entry in the assay on Leishmania donovani [1] is “inactive”.
For `C[C@@H]1CC[C@H]2[C@@H](CCCc3ccc(N(C)C)cc3)CO[C@@H]3O[C@@]4(C)CC[C@@H]1[C@]32OO4`, the IC50 in the assay on Leishmania donovani [2] was 36000 nM; with Plasmodium falciparum [3], 14.3 nM; with Plasmodium falciparum [4], 16.5 nM.
For the compound `C[C@@H]1CC[C@H]2[C@@H](C)C(=O)O[C@@H]3O[C@@]4(C)CC[C@@H]1[C@]32O4`, the NA result in the assay on Leishmania donovani [1] is “inactive”.
In the case of `C[C@@H]1CC[C@H]2[C@@H](CCCc3cc(C(F)(F)F)cc(C(F)(F)F)c3)C(=O)O[C@@H]3O[C@@]4(C)CC[C@@H]1[C@]32OO4`, the values for the IC50 with Leishmania donovani [2], in the assay with Plasmodium falciparum [3] and in the assay on Plasmodium falciparum [4] were 14400 nM, 16 nM and 18.8 nM, respectively.
`CSc1ccc(CCC[C@H]2C(=O)O[C@@H]3O[C@@]4(C)CCC5[C@H](C)CC[C@@H]2[C@]53OO4)cc1` (stereo partly drawn): the IC50 was 1400 nM in the assay with Leishmania donovani [2], 50.8 nM with Plasmodium falciparum [3] and 43.9 nM with Plasmodium falciparum [4].
Take `C[C@@H]1CC[C@H]2[C@@H](CCCc3cc(C(F)(F)F)cc(C(F)(F)F)c3)C(=O)O[C@@H]3O[C@@]4(C)CC[C@@H]1[C@]32O4`: the NA entry in the assay with Leishmania donovani [1] is “inactive”.
With `C[C@@H]1CC[C@H]2[C@@H](CCCc3ccc(S(C)(=O)=O)cc3)C(=O)O[C@@H]3O[C@@]4(C)CC[C@@H]1[C@]32O4`, in the assay with Leishmania donovani [1], the NA result is “inactive”.
Take `C[C@@H]1CC[C@H]2[C@@H](CCCc3ccc(N(C)C)cc3)C(=O)O[C@@H]3O[C@@]4(C)CCC1[C@]32OO4` (stereo partly drawn): the values for the IC50 with Leishmania donovani [2], in the assay on Plasmodium falciparum [3] and with Plasmodium falciparum [4] were 1900 nM, 11.3 nM and 27.8 nM, respectively.
As for `C[C@@H]1CC[C@H]2[C@@H](CCC#N)C(=O)O[C@@H]3O[C@@]4(C)CCC1[C@]32OO4` (stereo partly drawn), the IC50 came to 38900 nM with Leishmania donovani [2], 14.9 nM with Plasmodium falciparum [3] and 14.9 nM in the assay with Plasmodium falciparum [4].
